Experimental data from publication PMC6753935 (Journal of Clinical and Translational Science, 2019).
Where two headings read alike, the source gives them in different places.

Key:
[1] = system: human platelets in platelet-rich plasma (PRP); test: In vitro platelet aggregation in PRP of healthy human volunteers; format: cell-based
Procedure, shortened: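 Healthy donors' venous blood was anticoagulated with citrate (0.38% final), PPACK (0.1 or 0.3 mM final) or heparin (15.8 USP U/ml). PRP was spun at 650 × g for 4 min at room temperature. Aspirin 0.83 mM final for 10 min, then test compound (0.01–3 µM final) for 20 min. Aggregation induced by arachidonic acid 1.5 mM or ADP 5 µM. IC50 from initial-slope inhibition by Hill-equation fit.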

[2] = Pharmacokinetics: RUC-4 whole blood concentrations after IM, SC; format: in vivo, cynomolgus monkey (Macaca fascicularis); conditions: for Bioavailability: compared to IV
Procedure, shortened: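 Six male monkeys (two per dose: 1, 1.93, 3.86 mg/kg) received single IV, IM or SC injections (0.064 ml/kg; SC into the abdomen). Repeat arms spanned ~6 months with washout. Blood was sampled pre-dose and at 5–270 min, plus 1 min post-IV. Whole-blood levels measured by LC-MS/MS (HILIC; quadratic curve 5–5000 ng/ml). Non-compartmental analysis; bioavailability relative to IV.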

αIIbβ3 = αIIbβ3 (Homo sapiens, UniProt P05106+P08514); format: cell-based; conditions: five donors, p < 0.0001
[3] = Clinical pathology: complete blood counts; format: in vivo, cynomolgus monkey (Macaca fascicularis); conditions: arms 1, 2 and 5
Procedure, shortened: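 Same six male monkeys, dosed IM, IV or SC across five arms. EDTA blood for complete counts was drawn pre-dose and at 30, 120 and 270 min post-dose in arms 1–2. Sampling was pre-dose and 15 min in arm 3, 45 min in arm 4, and 120 min in arm 5. Hematocrit and platelet count were recorded.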

[4] = system: platelets in platelet-rich plasma (PRP); test: Light transmission platelet aggregation, RUC-4 IC50 in NHP PRP; format: cell-based, cynomolgus monkey (Macaca fascicularis); conditions: read-out: RUC-4 IC50 for platelet aggregation in NHP, mean ± SD; 5 µM ADP, citrated PRP, initial slope, 4 animals
[5] = system: platelets in platelet-rich plasma (PRP); test: ADP-induced platelet aggregation in PRP from NHPs dosed with RUC-4 IM; format: in vivo, cynomolgus monkey (Macaca fascicularis)
Procedure, shortened: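 Six adult male monkeys (3.6–4.8 y; two per dose) got a single unsedated IM injection (0.064 ml/kg) at 1, 1.93 or 3.86 mg/kg. Citrated blood was drawn pre-dose and at 30, 120 and 270 min, plus ~27 h at the top dose. PRP was adjusted to 3 × 10^5/μl with PPP. Light-transmission aggregation at 37°C with stirring, 5 µM ADP. Percent inhibition of the initial slope versus untreated sample.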

αIIbβ3, sequence (P08514 32-887 limits assumed): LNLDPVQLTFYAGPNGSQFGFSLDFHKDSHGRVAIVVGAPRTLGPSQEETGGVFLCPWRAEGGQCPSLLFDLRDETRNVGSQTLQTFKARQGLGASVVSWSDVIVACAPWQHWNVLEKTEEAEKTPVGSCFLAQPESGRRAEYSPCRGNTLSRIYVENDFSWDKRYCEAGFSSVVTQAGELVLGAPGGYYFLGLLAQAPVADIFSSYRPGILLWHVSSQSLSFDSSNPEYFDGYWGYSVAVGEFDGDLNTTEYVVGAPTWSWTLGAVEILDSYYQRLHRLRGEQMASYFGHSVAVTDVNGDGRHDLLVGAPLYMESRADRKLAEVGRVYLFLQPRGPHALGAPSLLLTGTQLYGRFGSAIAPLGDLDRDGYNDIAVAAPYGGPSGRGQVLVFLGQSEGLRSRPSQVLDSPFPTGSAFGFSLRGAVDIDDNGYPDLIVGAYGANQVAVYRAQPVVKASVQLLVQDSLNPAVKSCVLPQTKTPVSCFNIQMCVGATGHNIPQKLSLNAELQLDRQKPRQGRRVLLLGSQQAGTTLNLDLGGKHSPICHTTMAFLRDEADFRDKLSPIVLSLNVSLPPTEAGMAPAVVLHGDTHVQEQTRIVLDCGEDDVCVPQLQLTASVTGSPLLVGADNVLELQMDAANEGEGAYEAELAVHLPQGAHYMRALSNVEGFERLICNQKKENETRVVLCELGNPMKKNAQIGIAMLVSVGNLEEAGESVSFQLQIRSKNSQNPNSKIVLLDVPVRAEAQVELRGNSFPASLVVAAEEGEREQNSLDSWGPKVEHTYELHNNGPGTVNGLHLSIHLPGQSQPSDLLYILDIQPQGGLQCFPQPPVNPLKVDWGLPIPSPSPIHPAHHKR
αIIbβ3, sequence (P08514 891-1039 partner limits assumed): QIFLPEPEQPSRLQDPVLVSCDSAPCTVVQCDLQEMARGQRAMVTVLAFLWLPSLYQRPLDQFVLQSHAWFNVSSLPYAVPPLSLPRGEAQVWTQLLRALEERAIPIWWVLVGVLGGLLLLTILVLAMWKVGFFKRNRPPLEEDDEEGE
αIIbβ3, sequence (P05106 27-788): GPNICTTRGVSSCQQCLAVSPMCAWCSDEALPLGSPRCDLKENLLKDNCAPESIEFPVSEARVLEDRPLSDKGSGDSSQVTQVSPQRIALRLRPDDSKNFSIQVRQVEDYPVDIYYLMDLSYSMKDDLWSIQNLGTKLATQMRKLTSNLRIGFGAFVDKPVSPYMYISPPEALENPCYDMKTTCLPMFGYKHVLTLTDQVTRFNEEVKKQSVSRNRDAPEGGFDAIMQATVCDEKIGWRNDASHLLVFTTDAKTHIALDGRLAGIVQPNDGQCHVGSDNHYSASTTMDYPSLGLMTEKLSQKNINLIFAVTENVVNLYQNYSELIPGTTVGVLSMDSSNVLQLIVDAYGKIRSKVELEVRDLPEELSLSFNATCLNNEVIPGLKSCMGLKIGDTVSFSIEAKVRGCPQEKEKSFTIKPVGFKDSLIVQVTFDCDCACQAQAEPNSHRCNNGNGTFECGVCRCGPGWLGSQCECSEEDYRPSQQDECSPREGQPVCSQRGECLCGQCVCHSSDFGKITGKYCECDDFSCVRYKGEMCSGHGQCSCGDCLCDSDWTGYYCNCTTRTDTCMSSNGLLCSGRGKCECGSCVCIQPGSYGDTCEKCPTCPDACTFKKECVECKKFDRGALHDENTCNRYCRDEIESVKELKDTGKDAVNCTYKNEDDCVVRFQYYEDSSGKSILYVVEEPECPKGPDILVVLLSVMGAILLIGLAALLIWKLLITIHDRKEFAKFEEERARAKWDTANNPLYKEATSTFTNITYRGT

Q: Which “Effect on arachidonic-acid-induced platelet aggregation” value ([1]; aspirin 0.83 mM, arachidonic acid 1.5 mM, citrated PRP) does the source give for CC(=O)Oc1ccccc1C(=O)O [Aspirin, acetyl salicylic acid, reference compound] here?
A: eliminated

Q: Which results are given for NCC(=O)Nc1cncc(-c2nn3c(=O)cc(N4CCNCC4)nc3s2)c1 [RUC-4]?
A: Time to peak level ([2]; 1.0 mg/kg SC): 15 min; Time to peak blood levels ([2]; IM): ≤ 5 min; T1/2 ([2]; IM 1.00 mg/kg): 16.8 min; Whole blood level ([2]; IM 1.00 mg/kg, 5 minutes): 3.415 µM; Whole blood level ([2]; IM 1.00 mg/kg, 15 minutes): 2.118 µM; Whole blood level ([2]; IM 1.00 mg/kg, 30 minutes): 0.164 µM; Whole blood level ([2]; IM 1.00 mg/kg, 45 minutes): 0.236 µM; Whole blood level ([2]; IM 1.00 mg/kg, 120 minutes): < 0.008 µM; Whole blood level ([2]; IM 1.00 mg/kg, 270 minutes): < 0.007 µM; Bioavailability ([2]; IM 1.00 mg/kg): 1.2; T1/2 ([2]; IM 1.93 mg/kg): 16.8 min; Whole blood level ([2]; IM 1.93 mg/kg, 5 minutes): 3.796 µM; Whole blood level ([2]; IM 1.93 mg/kg, 15 minutes): 3.692 µM; Whole blood level ([2]; IM 1.93 mg/kg, 30 minutes): 0.297 µM; Whole blood level ([2]; IM 1.93 mg/kg, 45 minutes): 0.333 µM; Whole blood level ([2]; IM 1.93 mg/kg, 120 minutes): 0.008 µM; Whole blood level ([2]; IM 1.93 mg/kg, 270 minutes): < 0.007 µM; Bioavailability ([2]; IM 1.93 mg/kg): 0.80; T1/2 ([2]; IM 3.86 mg/kg): 31.8 min; Whole blood level ([2]; IM 3.86 mg/kg, 5 minutes): 16.009 µM; Whole blood level ([2]; IM 3.86 mg/kg, 15 minutes): 8.783 µM; Whole blood level ([2]; IM 3.86 mg/kg, 30 minutes): 0.837 µM; Whole blood level ([2]; IM 3.86 mg/kg, 45 minutes): 0.952 µM; Whole blood level ([2]; IM 3.86 mg/kg, 120 minutes): 0.016 µM; Whole blood level ([2]; IM 3.86 mg/kg, 270 minutes): < 0.007 µM; Bioavailability ([2]; IM 3.86 mg/kg): 0.88; Time to peak levels ([2]; IM and SC, all doses except 1.0 mg/kg SC): ≤ 5 min; Time to peak blood levels ([2]; SC): ≤ 5 min; T1/2 ([2]; SC 1.00 mg/kg): 33.6 min; Whole blood level ([2]; SC 1.00 mg/kg, 5 minutes): 0.746 µM; Whole blood level ([2]; SC 1.00 mg/kg, 15 minutes): 0.819 µM; Whole blood level ([2]; SC 1.00 mg/kg, 30 minutes): 0.497 µM; Whole blood level ([2]; SC 1.00 mg/kg, 45 minutes): 0.241 µM; Whole blood level ([2]; SC 1.00 mg/kg, 120 minutes): 0.077 µM; Bioavailability ([2]; SC 1.00 mg/kg): 0.55; T1/2 ([2]; SC 1.93 mg/kg): 24.6 min; Whole blood level ([2]; SC 1.93 mg/kg, 5 minutes): 3.445 µM; Whole blood level ([2]; SC 1.93 mg/kg, 15 minutes): 3.056 µM; Whole blood level ([2]; SC 1.93 mg/kg, 30 minutes): 1.295 µM; Whole blood level ([2]; SC 1.93 mg/kg, 45 minutes): 0.551 µM; Whole blood level ([2]; SC 1.93 mg/kg, 120 minutes): 0.104 µM; Bioavailability ([2]; SC 1.93 mg/kg): 0.78; T1/2 ([2]; SC 3.86 mg/kg): 23.4 min; Whole blood level ([2]; SC 3.86 mg/kg, 5 minutes): 6.036 µM; Whole blood level ([2]; SC 3.86 mg/kg, 15 minutes): 5.310 µM; Whole blood level ([2]; SC 3.86 mg/kg, 30 minutes): 3.523 µM; Whole blood level ([2]; SC 3.86 mg/kg, 45 minutes): 1.098 µM; Whole blood level ([2]; SC 3.86 mg/kg, 120 minutes): 0.225 µM; Bioavailability ([2]; SC 3.86 mg/kg): 0.60; Average correlation between inhibition of platelet aggregation and inhibition of PAC-1 binding (αIIbβ3): 0.96; Reductions in hematocrit, assessment [3]: considered consistent with the blood drawing from the animals; Platelet counts, trend ([3]; possible exception animal 4 at 1.93 mg/kg IM): did not demonstrate obvious drug-related trends by dose or time after administration; Difference in RUC-4 IC50, citrate versus heparin and PPACK ([1]; lower IC50 in PRP from citrate-anticoagulated blood): approximately twofold; IC50 ([1]; read-out: RUC-4 IC50, 20 µM TRAP, blood anticoagulated with PPACK (0.3 mM), n = 4): 122 ± 17 nM; IC50 ([1]; read-out: RUC-4 IC50, 20 µM TRAP, blood anticoagulated with heparin (15.8 U/ml), n = 4): 111 ± 7 nM; IC50 ([1]; read-out: RUC-4 IC50, 20 µM TRAP, blood anticoagulated with sodium citrate (0.38%), n = 4): 66 ± 25 nM; IC50 ([1]; read-out: RUC-4 IC50, ADP 20 µM, blood anticoagulated with PPACK (0.1 mM), n = 5): 102 ± 22 nM; IC50 ([1]; read-out: RUC-4 IC50, ADP 20 µM, blood anticoagulated with sodium citrate (0.38%), n = 5): 54 ± 13 nM; IC50 ([1]; read-out: RUC-4 IC50, ADP (5 µM), aspirin (0.83 mM), mean of 5 patients): 37 nM; IC50 ([1]; read-out: RUC-4 IC50, ADP (5 µM), aspirin (0.83 mM), patient 1): 41 nM; IC50 ([1]; read-out: RUC-4 IC50, ADP (5 µM), aspirin (0.83 mM), patient 2): 33 nM; IC50 ([1]; read-out: RUC-4 IC50, ADP (5 µM), aspirin (0.83 mM), patient 3): 32 nM; IC50 ([1]; read-out: RUC-4 IC50, ADP (5 µM), aspirin (0.83 mM), patient 4): 43 nM; IC50 ([1]; read-out: RUC-4 IC50, ADP (5 µM), aspirin (0.83 mM), patient 5): 37 nM; IC50 ([1]; read-out: RUC-4 IC50, ADP (5 µM), vehicle, mean of 5 patients): 40 nM; IC50 ([1]; read-out: RUC-4 IC50, ADP (5 µM), vehicle, patient 1): 52 nM; IC50 ([1]; read-out: RUC-4 IC50, ADP (5 µM), vehicle, patient 2): 38 nM; IC50 ([1]; read-out: RUC-4 IC50, ADP (5 µM), vehicle, patient 3): 34 nM; IC50 ([1]; read-out: RUC-4 IC50, ADP (5 µM), vehicle, patient 4): 47 nM; IC50 ([1]; read-out: RUC-4 IC50, ADP (5 µM), vehicle, patient 5): 31 nM; IC50 ([1]; read-out: RUC-4 IC50, arachidonic acid (1.5 mM), vehicle, mean of 5 patients): 61 nM; IC50 ([1]; read-out: RUC-4 IC50, arachidonic acid (1.5 mM), vehicle, patient 1): 67 nM; IC50 ([1]; read-out: RUC-4 IC50, arachidonic acid (1.5 mM), vehicle, patient 2): 52 nM; IC50 ([1]; read-out: RUC-4 IC50, arachidonic acid (1.5 mM), vehicle, patient 3): 41 nM; IC50 ([1]; read-out: RUC-4 IC50, arachidonic acid (1.5 mM), vehicle, patient 4): 72 nM; IC50 ([1]; read-out: RUC-4 IC50, arachidonic acid (1.5 mM), vehicle, patient 5): 71 nM; IC50 ([1]; read-out: RUC-4 IC50 for ADP-induced aggregation, ADP 5 µM, aspirin-treated platelets (0.83 mM), citrated PRP): 37 ± 5 nM; Clinical observations (IM, similar at all doses, all animals): some minor bruising and red, raised areas limited to site of injection (thigh) or venipuncture; Clinical observations (IV 1.93 mg/kg, one animal in arm 2): minor nose and gingival bleeding; Clinical observations (IV 3.86 mg/kg, one animal in arm 2 and both animals in arm 3): vomited immediately after the IV injection; Clinical findings (SC, resolved by ~24 hours post-dose): red discoloration of the skin at the venipuncture and administration sites and bruising at sites of injection and inguinal areas; Tolerability (all doses, IM, IV, SC): well tolerated; IC50 [4]: 807 ± 231 nM; Average inhibition of the initial slope of platelet aggregation in the two animals tested ([5]; IM 1.00 mg/kg, 30 minutes): b (Values of whole blood RUC-4 levels corresponding to an average of >80% inhibition of the initial slope of platelet aggregation in the two animals tested.); Average inhibition of the initial slope of platelet aggregation in the two animals tested ([5]; IM 1.00 mg/kg, 120 minutes): c (Values of whole blood RUC-4 levels corresponding to an average of 0%–80% inhibition of the initial slope of platelet aggregation in the two animals tested.); Average inhibition of the initial slope of platelet aggregation in the two animals tested ([5]; IM 1.00 mg/kg, 270 minutes): c (Values of whole blood RUC-4 levels corresponding to an average of 0%–80% inhibition of the initial slope of platelet aggregation in the two animals tested.); Average inhibition of the initial slope of platelet aggregation in the two animals tested ([5]; IM 1.93 mg/kg, 30 minutes): b (Values of whole blood RUC-4 levels corresponding to an average of >80% inhibition of the initial slope of platelet aggregation in the two animals tested.); Average inhibition of the initial slope of platelet aggregation in the two animals tested ([5]; IM 1.93 mg/kg, 120 minutes): b (Values of whole blood RUC-4 levels corresponding to an average of >80% inhibition of the initial slope of platelet aggregation in the two animals tested.); Average inhibition of the initial slope of platelet aggregation in the two animals tested ([5]; IM 1.93 mg/kg, 270 minutes): c (Values of whole blood RUC-4 levels corresponding to an average of 0%–80% inhibition of the initial slope of platelet aggregation in the two animals tested.); Average inhibition of the initial slope of platelet aggregation in the two animals tested ([5]; IM 3.86 mg/kg, 30 minutes): b (Values of whole blood RUC-4 levels corresponding to an average of >80% inhibition of the initial slope of platelet aggregation in the two animals tested.); Average inhibition of the initial slope of platelet aggregation in the two animals tested ([5]; IM 3.86 mg/kg, 120 minutes): b (Values of whole blood RUC-4 levels corresponding to an average of >80% inhibition of the initial slope of platelet aggregation in the two animals tested.); Average inhibition of the initial slope of platelet aggregation in the two animals tested ([5]; IM 3.86 mg/kg, 270 minutes): c (Values of whole blood RUC-4 levels corresponding to an average of 0%–80% inhibition of the initial slope of platelet aggregation in the two animals tested.); Inhibition of the initial slope of aggregation in response to ADP ([5]; IM, all samples with whole blood RUC-4 concentration ≥ ~8 nM): > 80%; Inhibition of the initial slope of ADP-induced aggregation ([5]; IM, all three doses (1.0, 1.93, 3.86 mg/kg), 30 minutes post-dosing): > 80%
